# Experimental data taken from ChEMBL document CHEMBL5226322, “Harnessing the Role of HDAC6 in Idiopathic Pulmonary Fibrosis: Design, Synthesis, Structural Analysis, and Biological Evaluation of Potent Inhibitors” (J Med Chem, 2021).
# Activity calls are given as the source filed them. No cut-off for these calls is given here.
# Tests used:
# NIH3T3 = test: Cytotoxicity in mouse NIH3T3 cells assessed as reduction in cell viability at 15 uM incubated for 24 hrs by neutral red uptake method based UV/visible spectrophotometer analysis; format: toxicity; details: nih3t3, 24 h
# How it was run: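 NIH3T3 mouse fibroblasts grown in DMEM with 10% FCS, L-glutamine/pen-strep and non-essential amino acids (37 °C, 5% CO2). Exposed 24 h to compound diluted from a DMSO stock into medium. Viability measured by Neutral Red uptake: 3 h in NR medium, then acetic acid/ethanol desorb, absorbance at 540 nm. Student's t-test, p<0.05.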
# Heart [1] = test: Cardiotoxicity in Langendorff-perfused Sprague-Dawley rat heart assessed as effect on PQ interval time at 0.01 uM by ECG analysis (reference value: 43.6 +/-2.5 milliseconds); format: toxicity, tissue-based
# Heart [2] = test: Cardiotoxicity in Langendorff-perfused Sprague-Dawley rat heart assessed as effect on PQ interval time at 0.1 uM by ECG analysis (reference value: 43.6 +/-2.5 milliseconds); format: toxicity, tissue-based
# Homo sapiens [3] = species on record: Homo sapiens; test: Antifibrotic activity in TGF-beta1-induced human Lung parenchyma assessed as inhibition of HDAC6 mRNA expression at 4.1 uM incubated upto 7 days by qRT-PCR analysis; format: functional; details: time <= 7.0 day
# How it was run: (§1)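 Human lung parenchyma pieces (2 mm³) cultured in DMEM with TGF-β1 (10 ng/mL) plus compound at 0.41 or 4.1 μM or vehicle (0.1% DMSO). Tissue collected on day 7, homogenized, total RNA purified, then qRT-PCR for HDAC6, collagen I, collagen III, αSMA and fibronectin. Relative expression by the 2^-Ct method; n=3, paired t test.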
# Heart [4] = test: Cardiotoxicity in Langendorff-perfused Sprague-Dawley rat heart assessed as effect on HR at 0.1 uM by ECG analysis (reference value: 235.7 +/-8.3 bpm); format: toxicity, tissue-based
# Heart [5] = test: Cardiotoxicity in Langendorff-perfused Sprague-Dawley rat heart assessed as effect on RR time at 0.01 uM by ECG analysis (reference value: 257.2 +/-8.1 milliseconds); format: toxicity, tissue-based
# Heart [6] = test: Cardiotoxicity in Langendorff-perfused Sprague-Dawley rat heart assessed as effect on QT interval time at 0.01 uM by ECG analysis (reference value: 76.2 +/-2.9 milliseconds); format: toxicity, tissue-based
# Homo sapiens [7] = species on record: Homo sapiens; test: Antifibrotic activity in TGF-beta1-induced human Lung parenchyma assessed as inhibition of collagen 3 mRNA expression at 4.1 uM incubated upto 7 days by qRT-PCR analysis; format: functional; details: time <= 7.0 day; how it was run: as §1
# Heart [8] = test: Cardiotoxicity in Langendorff-perfused Sprague-Dawley rat heart assessed as effect on QRS interval time at 0.1 uM by ECG analysis (reference value: 15.2 +/-0.2 milliseconds); format: toxicity, tissue-based
smiles,measurement,setting,value
CC1(C)c2ccccc2N(Cc2ccc(C(=O)NO)cc2)C1c1cccnc1 (racemic),Activity,NIH3T3,94%
same,Time,Heart [1],44.1 ms
same,Time,Heart [2],44.6 ms
same,Activity,Homo sapiens [3],Active
same,Activity,Heart [4],238.1 bpm
same,Time,Heart [5],255.9 ms
same,Time,Heart [6],78.1 ms
same,Activity,Homo sapiens [7],Active
same,Time,Heart [8],15.4 ms
